In ChEMBL document CHEMBL1649139, “A novel gene, erm(41), confers inducible macrolide resistance to clinical isolates of Mycobacterium abscessus but is absent from Mycobacterium chelonae” (2009):

What was measured:
Assay type in all cases: functional
[1] = test system: Mycobacteroides abscessus; assay: Antimicrobial activity against Mycobacterium abscessus isolate MC1448 at day 5 by broth microdilution method; settings: isolate MC1448, 120 h
How it was run: (§1)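 Clarithromycin MIC by broth microdilution following CLSI guidelines. Before testing, organisms were preincubated for 3 days in medium alone or in clarithromycin or erythromycin (0.01–1 μg/ml), long enough for at least two generations judged by turbidity increase. MICs were read on day 3 and again on extended incubation out to day 14.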

[2] = test system: Mycobacteroides abscessus; assay: Antimicrobial activity against Mycobacterium abscessus isolate MC1028 at day 3 preincubated with 0.1 ug/ml for 3 days by broth microdilution method
How it was run: (§2)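 Clarithromycin MIC by CLSI-conforming broth microdilution. Before testing, cultures were preincubated for 3 days, either in medium alone or in clarithromycin or erythromycin (tested range 0.01–1 μg/ml). Preincubation ran for at least two generations, judged by turbidity increase. Plates were read on day 3 and on extended incubation at days 5 to 14.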

[3] = test system: Mycobacteroides abscessus; assay: Antimicrobial activity against Mycobacterium abscessus isolate MC720 at day 14 by broth microdilution method; settings: isolate MC720, 336 h; how it was run: as §1
[4] = test system: Mycolicibacterium smegmatis; assay: Antimicrobial activity against Mycobacterium smegmatis transformed with erm allele Mycobacterium abscessus isolate MC958 preincubated with 2 ug/ml erythromycin for 20 to 24 hrs by broth microdilution method
[5] = test system: Mycobacteroides abscessus; assay: Antimicrobial activity against Mycobacterium abscessus isolate MC1028 at day 9 by broth microdilution method; settings: isolate MC1028, 216 h; how it was run: as §2
[6] = test system: Mycobacteroides abscessus; assay: Antimicrobial activity against Mycobacterium abscessus isolate MC879-2 at day 3 preincubated with 0.1 ug/ml for 3 days by broth microdilution method
[7] = test system: Mycobacteroides abscessus; assay: Antimicrobial activity against Mycobacterium abscessus isolate MC958 at day 7 by broth microdilution method; settings: isolate MC958, 168 h
How it was run: (§3)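 Clarithromycin MIC by broth microdilution following CLSI guidelines. Organisms were preincubated […], for 3 days before the assay. This allowed at least two generations, judged by the rise in turbidity. The MIC was read at the stated day, with incubation extended from day 3 to as long as 14 days.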

[8] = test system: Mycobacteroides abscessus; assay: Antimicrobial activity against Mycobacterium abscessus isolate MC879 at day 5 preincubated with 0.1 ug/ml erythromycin for 3 days by broth microdilution method
How it was run: (§4)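 Clinical M. abscessus isolates were preincubated for 3 days, either in medium alone or in clarithromycin or erythromycin at 0.01 to 1 μg/ml, allowing at least two generations of growth judged by turbidity. The clarithromycin MIC was then determined by CLSI-conforming broth microdilution, with plates read on day 3 and on extended incubation (days 5 to 14).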

[9] = test system: Mycobacteroides abscessus; assay: Antimicrobial activity against Mycobacterium abscessus isolate MC723 at day 9 preincubated with 0.1 ug/ml for 3 days by broth microdilution method; how it was run: as §1
[10] = test system: Mycobacteroides abscessus; assay: Antimicrobial activity against Mycobacterium abscessus isolate MC1082 at day 3 preincubated with 0.1 ug/ml for 3 days by broth microdilution method; how it was run: as §2
[11] = test system: Mycolicibacterium smegmatis; assay: Antimicrobial activity against Mycobacterium smegmatis transformed with erm allele Mycobacterium abscessus isolate MC879-2 preincubated with 2 ug/ml erythromycin for 20 to 24 hrs by broth microdilution method
[12] = test system: Mycobacteroides abscessus; assay: Antimicrobial activity against Mycobacterium abscessus isolate MC719 at day 5 by broth microdilution method; settings: isolate MC719, 120 h; how it was run: as §1
[13] = test system: Mycobacteroides abscessus; assay: Antimicrobial activity against Mycobacterium abscessus isolate MC1028 at day 14 by broth microdilution method; settings: isolate MC1028, 336 h; how it was run: as §2
[14] = test system: Mycobacteroides abscessus; assay: Antimicrobial activity against Mycobacterium abscessus isolate MC958 at day 3 by broth microdilution method; settings: isolate MC958, 72 h; how it was run: as §3
[15] = test system: Mycobacteroides abscessus; assay: Antimicrobial activity against Mycobacterium abscessus isolate MC723 at day 14 preincubated with 0.1 ug/ml for 3 days by broth microdilution method; how it was run: as §1
[16] = test system: Mycobacteroides abscessus; assay: Antimicrobial activity against Mycobacterium abscessus isolate MC720 at day 7 preincubated with 0.1 ug/ml for 3 days by broth microdilution method; how it was run: as §1
[17] = test system: Mycobacteroides abscessus; assay: Antimicrobial activity against Mycobacterium abscessus isolate MC723 at day 14 preincubated with 0.1 ug/ml erythromycin for 3 days by broth microdilution method; how it was run: as §1
[18] = test system: Mycobacteroides abscessus; assay: Antimicrobial activity against Mycobacterium abscessus isolate MC1082 at day 9 preincubated with 0.1 ug/ml for 3 days by broth microdilution method; how it was run: as §2
[19] = test system: Mycobacteroides abscessus; assay: Antimicrobial activity against Mycobacterium abscessus isolate MC879 at day 7 preincubated with 0.1 ug/ml for 3 days by broth microdilution method
How it was run: (§5)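 To test inducible resistance, cultures were preincubated for 3 days in clarithromycin or erythromycin, within 0.01–1 μg/ml. The period was set so cultures passed at least two generations, judged by turbidity increase. Clarithromycin MIC was then determined by CLSI-conforming broth microdilution and read on the stated day, from day 3 up to 14.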

[20] = test system: Mycobacteroides abscessus; assay: Antimicrobial activity against Mycobacterium abscessus isolate MC719 at day 5 preincubated with 0.1 ug/ml erythromycin for 3 days by broth microdilution method; how it was run: as §4
[21] = test system: Mycolicibacterium smegmatis; assay: Antimicrobial activity against Mycobacterium smegmatis transformed with erm allele Mycobacterium abscessus isolate MC879 by broth microdilution method
[22] = test system: Mycobacteroides abscessus; assay: Antimicrobial activity against Mycobacterium abscessus isolate MC720 at day 9 preincubated with 0.1 ug/ml erythromycin for 3 days by broth microdilution method; how it was run: as §1
[23] = test system: Mycobacteroides abscessus; assay: Antimicrobial activity against Mycobacterium abscessus isolate MC719 at day 9 preincubated with 0.1 ug/ml for 3 days by broth microdilution method; how it was run: as §1
[24] = test system: Mycobacteroides abscessus; assay: Antimicrobial activity against Mycobacterium abscessus isolate MC1082 at day 14 by broth microdilution method; settings: isolate MC1082, 336 h; how it was run: as §2
[25] = test system: Mycobacteroides abscessus; assay: Antimicrobial activity against Mycobacterium abscessus isolate MC958 at day 3 preincubated with 0.1 ug/ml for 3 days by broth microdilution method; how it was run: as §5
[26] = test system: Mycobacteroides abscessus; assay: Antimicrobial activity against Mycobacterium abscessus isolate MC879 at day 3 preincubated with 0.1 ug/ml for 3 days by broth microdilution method; how it was run: as §5
[27] = test system: Mycobacteroides abscessus; assay: Antimicrobial activity against Mycobacterium abscessus isolate MAB30 at day 9 preincubated with 0.1 ug/ml erythromycin for 3 days by broth microdilution method; how it was run: as §2
[28] = test system: Mycobacteroides abscessus; assay: Antimicrobial activity against Mycobacterium abscessus isolate MC1448 at day 3 by broth microdilution method; settings: isolate MC1448, 72 h; how it was run: as §2
[29] = test system: Mycobacteroides abscessus; assay: Antimicrobial activity against Mycobacterium abscessus isolate MAB30 at day 14 preincubated with 0.1 ug/ml erythromycin for 3 days by broth microdilution method; how it was run: as §2
[30] = test system: Mycobacteroides abscessus; assay: Antimicrobial activity against Mycobacterium abscessus isolate MC1028 at day 14 preincubated with 0.1 ug/ml for 3 days by broth microdilution method; how it was run: as §2
[31] = test system: Mycobacteroides abscessus; assay: Antimicrobial activity against Mycobacterium abscessus isolate MC1028 at day 5 preincubated with 0.1 ug/ml erythromycin for 3 days by broth microdilution method; how it was run: as §2
[32] = test system: Mycobacteroides abscessus; assay: Antimicrobial activity against Mycobacterium abscessus isolate MC1028 at day 5 by broth microdilution method; settings: isolate MC1028, 120 h; how it was run: as §2
[33] = test system: Mycobacteroides abscessus; assay: Antimicrobial activity against Mycobacterium abscessus isolate MC879 at day 9 by broth microdilution method; settings: isolate MC879, 216 h; how it was run: as §3
[34] = test system: Mycobacteroides abscessus; assay: Antimicrobial activity against Mycobacterium abscessus isolate MC723 at day 7 by broth microdilution method; settings: isolate MC723, 168 h; how it was run: as §4
[35] = test system: Mycolicibacterium smegmatis; assay: Antimicrobial activity against Mycobacterium smegmatis transformed with erm allele Mycobacterium abscessus isolate MC1028 by broth microdilution method

Measured: MIC

CC[C@H]1OC(=O)[C@H](C)[C@@H](O[C@H]2C[C@@](C)(OC)[C@@H](O)[C@H](C)O2)[C@H](C)[C@@H](O[C@@H]2O[C@H](C)C[C@H](N(C)C)[C@H]2O)[C@](C)(OC)C[C@@H](C)C(=O)[C@H](C)[C@@H](O)[C@]1(C)O [CLARITHROMYCIN]
16 µg/mL: [4] | [11]
> 32 µg/mL: [1] | [3] | [6] | [9] | [15] | [16] | [17] | [19] | [22] | [23] | [28] | [33]
4 µg/mL: [8] | [20]
1 µg/mL: [12]
≤ 0.5 µg/mL: [2] | [5] | [10] | [13] | [14] | [18] | [24] | [25] | [26] | [27] | [29] | [30] | [31] | [32] | [35]
8 µg/mL: [7] | [34]
2 µg/mL: [21]
